Experimental data published in ChEMBL document CHEMBL4390675, “Dopamine D4 Receptor-Selective Compounds Reveal Structure-Activity Relationships that Engender Agonist Efficacy” (J Med Chem, 2019).
Activity calls are given as the source filed them. The calls are words filed in the database; no cut-off is given here.

target: T1, D(2) dopamine receptor (Homo sapiens, UniProt P14416); assay: Agonist activity at human D2L receptor expressed in CHOK1 cells assessed as inhibition of forskolin-induced cAMP accumulation measured after 30 mins by Eu-cAMP tracer based TR-FRET assay; assay type: cell-based; details: not given
Method in brief: (§1)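 LANCE Ultra TR-FRET cAMP assay in CHO-K1 cells stably expressing human D2R long isoform or D4R. Cells were plated in HBSS/5 mM HEPES/0.2 μM metabisulfite, then immediately given compound plus forskolin (10 μM final) for 30 min at room temperature. Eu-cAMP tracer and ULight-anti-cAMP were added for 2 h in the dark. Values are % of maximal dopamine signal, nonlinear regression of triplicate runs, n = 3–4.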

T1 sequence (P14416 whole entry, canonical isoform): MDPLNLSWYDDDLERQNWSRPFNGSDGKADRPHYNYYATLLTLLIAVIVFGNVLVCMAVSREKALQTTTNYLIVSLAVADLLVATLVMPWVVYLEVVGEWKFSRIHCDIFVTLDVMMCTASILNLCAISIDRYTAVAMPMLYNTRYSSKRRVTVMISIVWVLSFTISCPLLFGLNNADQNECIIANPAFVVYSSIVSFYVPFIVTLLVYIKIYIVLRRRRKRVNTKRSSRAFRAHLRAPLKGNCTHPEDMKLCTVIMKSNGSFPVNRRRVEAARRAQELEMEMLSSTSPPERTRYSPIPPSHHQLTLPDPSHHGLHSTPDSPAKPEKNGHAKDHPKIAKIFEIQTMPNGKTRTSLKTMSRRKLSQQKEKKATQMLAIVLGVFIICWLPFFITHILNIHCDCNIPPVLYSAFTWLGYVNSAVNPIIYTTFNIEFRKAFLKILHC

SMILES	EC50
Cc1cccc(NC(=O)CCN2CCN(c3ncccn3)CC2)c1	Not Active
CCc1cccc(NC(=O)CN2CCN(c3ccc(Cl)cn3)CC2)c1	Not Active

target: T1, D(2) dopamine receptor; assay: Antagonist activity at human D2L receptor expressed in CHOK1 cells assessed as suppression of dopamine-induced inhibition of forskolin-stimulated cAMP accumulation measured after 30 mins by Eu-cAMP tracer based TR-FRET assay relative to dopamine; assay type: cell-based; details: 0.5 h

SMILES	inhibition (INH)
CCc1cccc(NC(=O)CN2CCN(c3ccc(Cl)cn3)CC2)c1	100%

target: T2, D(4) dopamine receptor (Homo sapiens, UniProt P21917); assay: Antagonist activity at human D4 receptor expressed in CHOK1 cells assessed as suppression of dopamine-induced inhibition of forskolin-stimulated cAMP accumulation measured after 30 mins by Eu-cAMP tracer based TR-FRET assay; assay type: functional, cell-based; details: not given
T2 sequence (P21917 whole entry): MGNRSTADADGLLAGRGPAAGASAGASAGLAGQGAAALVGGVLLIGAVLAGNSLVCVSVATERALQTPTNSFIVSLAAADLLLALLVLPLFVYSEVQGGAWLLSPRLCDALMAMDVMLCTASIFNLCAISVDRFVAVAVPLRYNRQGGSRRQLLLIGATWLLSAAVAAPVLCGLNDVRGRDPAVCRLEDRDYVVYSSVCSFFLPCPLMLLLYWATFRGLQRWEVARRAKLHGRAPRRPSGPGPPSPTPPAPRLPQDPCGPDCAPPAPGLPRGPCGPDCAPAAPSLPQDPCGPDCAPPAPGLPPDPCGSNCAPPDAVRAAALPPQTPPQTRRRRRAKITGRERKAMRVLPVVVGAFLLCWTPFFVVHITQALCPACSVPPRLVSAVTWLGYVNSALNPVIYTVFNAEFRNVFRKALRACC

SMILES	IC50
Cc1cccc(NC(=O)CCN2CCN(c3ncccn3)CC2)c1	2120 nM
CCc1cccc(NC(=O)CN2CCN(c3ccc(Cl)cn3)CC2)c1	7060 nM

target: T2, D(4) dopamine receptor; assay: Agonist activity at human D4 receptor expressed in CHOK1 cells assessed as inhibition of forskolin-induced cAMP accumulation measured after 30 mins by Eu-cAMP tracer based TR-FRET assay; assay type: functional, cell-based; details: not given; method in brief: as §1

SMILES	EC50
CCc1cccc(NC(=O)CN2CCN(c3ccc(Cl)cn3)CC2)c1	Not Active

same assay, conditions: read-out: EC50

SMILES	EC50
Cc1cccc(NC(=O)CCN2CCN(c3ncccn3)CC2)c1	568 nM

target: T3, D(3) dopamine receptor (Homo sapiens, UniProt P35462); assay: Displacement of [3H]N-methylspiperone from human D3 receptor expressed in HEK293 cell membranes measured after 60 mins by scintillation counting method; details: not given
Method in brief: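 HEK293 cells stably expressing human D3R; membranes in EBSS buffer pH 7.4, stored at −80 °C. 20 μg protein/well with 0.4 nM [3H]N-methylspiperone (final), half-log dilutions in 30% DMSO, in triplicate. 60 min at room temperature, then GF/B filtration. Nonspecific binding with 10 μM (+)-butaclamol.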

T3 sequence (P35462 whole entry): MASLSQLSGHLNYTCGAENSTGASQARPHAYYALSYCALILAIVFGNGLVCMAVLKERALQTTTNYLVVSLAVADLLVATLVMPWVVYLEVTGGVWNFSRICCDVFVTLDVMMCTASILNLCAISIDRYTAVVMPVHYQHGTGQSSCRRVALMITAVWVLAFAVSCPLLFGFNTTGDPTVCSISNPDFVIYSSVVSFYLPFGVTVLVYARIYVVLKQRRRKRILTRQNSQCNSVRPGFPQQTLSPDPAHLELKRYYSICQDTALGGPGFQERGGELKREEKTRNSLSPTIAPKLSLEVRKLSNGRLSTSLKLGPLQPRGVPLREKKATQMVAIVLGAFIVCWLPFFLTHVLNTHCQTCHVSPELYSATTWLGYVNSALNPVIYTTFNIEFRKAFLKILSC

SMILES	Ki
Cc1cccc(NC(=O)CCN2CCN(c3ncccn3)CC2)c1	4530 nM
CCc1cccc(NC(=O)CN2CCN(c3ccc(Cl)cn3)CC2)c1	> 50000 nM

target: T2, D(4) dopamine receptor; assay: Displacement of [3H]N-methylspiperone from human D4.4 receptor expressed in HEK293 cell membranes measured after 60 mins by scintillation counting method; details: not given
Method in brief: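 Frozen HEK293 membranes stably expressing human D4.4R (30 μg/well) in EBSS-bicarbonate buffer, pH 7.4, were incubated with 0.4 nM [3H]N-methylspiperone and half-log compound dilutions (30% DMSO vehicle) for 60 min at room temperature. Nonspecific binding was defined by 10 μM (+)-butaclamol. Samples were filtered on GF/B filters and counted by scintillation.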

SMILES	Ki
Cc1cccc(NC(=O)CCN2CCN(c3ncccn3)CC2)c1	526 nM
CCc1cccc(NC(=O)CN2CCN(c3ccc(Cl)cn3)CC2)c1	172 nM

target: T2, D(4) dopamine receptor; assay: Displacement of [3H](R)-(+)-7-OH-DPAT from human D4.4 receptor expressed in HEK293 cell membranes measured after 90 mins by scintillation counting method; details: not given
Method in brief: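 HEK293 cells stably expressing human D4.4R; membranes used fresh in 50 mM Tris, 10 mM MgCl2, 1 mM EDTA, pH 7.4. 60 μg protein/well with 3 nM [3H]-(R)-(+)-7-OH-DPAT (final), half-log dilutions in 30% DMSO, in triplicate. 90 min at room temperature, then GF/B filtration. Nonspecific binding with 10 μM (+)-butaclamol.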

SMILES	Ki
Cc1cccc(NC(=O)CCN2CCN(c3ncccn3)CC2)c1	33 nM

target: T3, D(3) dopamine receptor; assay: Antagonist activity at human D3 receptor expressed in CHOK1 cells assessed as inhibition of dopamine-induced beta-arrestin recruitment measured after 90 mins by luminescence assay; assay type: cell-based; details: not given
Method in brief: (§2)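 Antagonist-mode PathHunter β-arrestin assay in CHO-K1 cells stably expressing human D2R long isoform or D3R, seeded overnight. Compound dilutions in PBS with 0.2 μM metabisulfite were co-incubated with an EC80 dopamine concentration for 90 min at 37 °C. Detection reagent was added for 45–60 min at room temperature, then luminescence was read. Values are % of dopamine EC80 response, from nonlinear regression of triplicate runs, n = 3–4.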

SMILES	IC50
CCc1cccc(NC(=O)CN2CCN(c3ccc(Cl)cn3)CC2)c1	Not Active

same assay, conditions: read-out: IC50

SMILES	IC50
Cc1cccc(NC(=O)CCN2CCN(c3ncccn3)CC2)c1	> 50000 nM

target: T3, D(3) dopamine receptor; assay: Displacement of [3H](R)-(+)-7-OH-DPAT from human D3 receptor expressed in HEK293 cell membranes measured after 90 mins by scintillation counting method; details: not given
Method in brief: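 Fresh HEK293 hD3R membranes (40 μg/well) in 50 mM Tris, 10 mM MgCl2, 1 mM EDTA, pH 7.4 were incubated with 0.5 nM [3H]-(R)-(+)-7-OH-DPAT and half-log compound dilutions in 30% DMSO for 90 min at room temperature. Nonspecific binding was defined with 10 μM (+)-butaclamol. Samples were filtered on PEI-soaked GF/B filters and counted by scintillation.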

SMILES	Ki
Cc1cccc(NC(=O)CCN2CCN(c3ncccn3)CC2)c1	9350 nM

target: T2, D(4) dopamine receptor; assay: Agonist activity at human D4 receptor expressed in CHOK1 cells assessed as induction of beta-arrestin recruitment measured after 90 mins by luminescence assay; assay type: cell-based; details: not given
Method in brief: (§3)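 PathHunter enzyme-complementation assay in CHO-K1 cells stably expressing human D2R long isoform, D3R or D4R, seeded overnight in Ham's F12/10% FBS. Compounds were diluted in PBS with 0.2 μM sodium metabisulfite and applied at multiple concentrations for 90 min at 37 °C. Detection reagent was added for 45–60 min at room temperature, then luminescence was read. Values are % of maximal dopamine response, from nonlinear regression of triplicate runs, mean ± SEM, n = 3–4.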

SMILES	EC50
Cc1cccc(NC(=O)CCN2CCN(c3ncccn3)CC2)c1	Not Active
CCc1cccc(NC(=O)CN2CCN(c3ccc(Cl)cn3)CC2)c1	Not Active

target: D(1B) dopamine receptor (Homo sapiens) (UniProt P21918); assay: Agonist activity at D5 receptor (unknown origin) stably expressed in CHOK1 cells assessed as induction of beta-arrestin recruitment measured after 90 mins by luminescence assay; assay type: cell-based; details: not given
Sequence (P21918 whole entry): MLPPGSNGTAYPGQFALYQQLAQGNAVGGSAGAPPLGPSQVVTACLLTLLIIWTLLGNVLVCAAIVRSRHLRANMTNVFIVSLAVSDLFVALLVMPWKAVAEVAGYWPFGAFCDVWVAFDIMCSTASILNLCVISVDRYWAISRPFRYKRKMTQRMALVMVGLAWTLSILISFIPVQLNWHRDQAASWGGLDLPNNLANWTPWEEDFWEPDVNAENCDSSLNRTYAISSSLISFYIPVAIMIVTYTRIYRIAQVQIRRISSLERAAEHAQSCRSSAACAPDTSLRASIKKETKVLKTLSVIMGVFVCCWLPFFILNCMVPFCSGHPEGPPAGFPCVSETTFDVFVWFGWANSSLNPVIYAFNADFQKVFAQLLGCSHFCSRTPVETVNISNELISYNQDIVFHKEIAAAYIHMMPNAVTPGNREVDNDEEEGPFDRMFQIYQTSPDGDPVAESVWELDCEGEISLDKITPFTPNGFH

SMILES	Activity
Cc1cccc(NC(=O)CCN2CCN(c3ncccn3)CC2)c1	inactive

target: T1, D(2) dopamine receptor; assay: Antagonist activity at human D2L receptor expressed in CHOK1 cells assessed as inhibition of dopamine-induced beta-arrestin recruitment measured after 90 mins by luminescence assay relative to control; assay type: cell-based; details: not given; method in brief: as §2

SMILES	INH
Cc1cccc(NC(=O)CCN2CCN(c3ncccn3)CC2)c1	94.6%
CCc1cccc(NC(=O)CN2CCN(c3ccc(Cl)cn3)CC2)c1	100%

target: D(1A) dopamine receptor (Homo sapiens) (UniProt P21728); assay: Antagonist activity at D1 receptor (unknown origin) stably expressed in CHOK1 cells assessed as inhibition of dopamine-induced beta-arrestin recruitment measured after 90 mins by luminescence assay; assay type: cell-based; details: not given
Sequence (P21728 whole entry): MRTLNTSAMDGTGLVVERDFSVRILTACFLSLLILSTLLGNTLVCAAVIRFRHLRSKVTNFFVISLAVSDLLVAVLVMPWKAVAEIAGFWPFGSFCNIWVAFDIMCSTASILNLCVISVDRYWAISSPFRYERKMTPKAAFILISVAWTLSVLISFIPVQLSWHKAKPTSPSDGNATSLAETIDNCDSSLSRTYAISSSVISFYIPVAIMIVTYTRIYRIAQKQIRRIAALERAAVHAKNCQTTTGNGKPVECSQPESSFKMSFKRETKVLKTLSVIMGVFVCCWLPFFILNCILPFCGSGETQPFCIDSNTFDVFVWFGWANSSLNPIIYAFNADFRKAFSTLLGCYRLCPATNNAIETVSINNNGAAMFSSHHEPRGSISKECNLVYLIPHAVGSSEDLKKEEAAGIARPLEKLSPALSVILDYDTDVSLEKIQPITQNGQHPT

SMILES	inhibition
Cc1cccc(NC(=O)CCN2CCN(c3ncccn3)CC2)c1	inactive

target: D(1B) dopamine receptor (Homo sapiens) (UniProt P21918); assay: Antagonist activity at D5 receptor (unknown origin) stably expressed in CHOK1 cells assessed as inhibition of dopamine-induced beta-arrestin recruitment measured after 90 mins by luminescence assay; assay type: cell-based; details: not given

SMILES	inhibition
Cc1cccc(NC(=O)CCN2CCN(c3ncccn3)CC2)c1	inactive

target: T1, D(2) dopamine receptor; assay: Agonist activity at human D2L receptor expressed in CHOK1 cells assessed as induction of beta-arrestin recruitment measured after 90 mins by luminescence assay; assay type: cell-based; details: not given; method in brief: as §3

SMILES	EC50
Cc1cccc(NC(=O)CCN2CCN(c3ncccn3)CC2)c1	Not Active
CCc1cccc(NC(=O)CN2CCN(c3ccc(Cl)cn3)CC2)c1	Not Active

target: T2, D(4) dopamine receptor; assay: Antagonist activity at human D4 receptor expressed in CHOK1 cells assessed as inhibition of dopamine-induced beta-arrestin recruitment measured after 90 mins by luminescence assay; assay type: cell-based; details: read-out: IC50

SMILES	IC50
Cc1cccc(NC(=O)CCN2CCN(c3ncccn3)CC2)c1	430 nM
CCc1cccc(NC(=O)CN2CCN(c3ccc(Cl)cn3)CC2)c1	10400 nM

target: D(1A) dopamine receptor (Homo sapiens) (UniProt P21728); assay: Agonist activity at D1 receptor (unknown origin) stably expressed in CHOK1 cells assessed as induction of beta-arrestin recruitment measured after 90 mins by luminescence assay; assay type: cell-based; details: not given

SMILES	Activity
Cc1cccc(NC(=O)CCN2CCN(c3ncccn3)CC2)c1	inactive

target: T3, D(3) dopamine receptor; assay: Agonist activity at human D3 receptor expressed in CHOK1 cells assessed as induction of beta-arrestin recruitment measured after 90 mins by luminescence assay; assay type: cell-based; details: not given; method in brief: as §3

SMILES	EC50
Cc1cccc(NC(=O)CCN2CCN(c3ncccn3)CC2)c1	Not Active
CCc1cccc(NC(=O)CN2CCN(c3ccc(Cl)cn3)CC2)c1	Not Active
